The series concerns Plasma. Briefly: Drug uptake in plasma of human COLO205-F1756 clone 4 cells harboring APC mutant xenografted CrTac:NCr-Foxn1nu mouse at 70 mg/kg, po bid for 9 days measured after 2 to 6 hrs. The series is classed as ADME, organism-based, COLO 205. On the set-up: dose 70 mg/kg, route oral. As to conditions: in vivo; call rule not given here. In short, it runs like this: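 In COLO205-F1756 clone 4 xenograft-bearing nude mice dosed orally at 70 mg/kg bid, cardiac blood and tumours were taken 2 and 6 h after the final dose. Tumours were homogenized in 3 v/w PBS, methanol-extracted with internal standard, and total levels were measured by UPLC–MS/MS (MRM, positive ion).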

Take `Cn1cc(-c2ccc(-c3cncc(Cl)c3N3CCC4(CCNC4=O)CC3)cc2)cn1`: the Drug uptake result is “Active”.

Source of the values: ChEMBL document CHEMBL3407438, “Discovery of potent, orally bioavailable, small-molecule inhibitors of WNT signaling from a cell-based pathway screen” (J Med Chem, 2015).
